Measurements published in ChEMBL document CHEMBL1177869, “Synthesis and dual PPARalpha/delta agonist effects of 1,4-disubstituted 1,2,3-triazole analogues of GW 501516” (Eur J Med Chem, 2010).
Calls of active or inactive are those of the source. The rule behind the calls is not given here.

Tests used:
[1] = Induction of [14C]-oleic acid oxidation in human differentiated skeletal muscle cells assessed as accumulation of oxidized [14C]-oleic acid after 4 hrs by liquid scintillation counting; type: functional
Method in brief: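 Human skeletal muscle myoblasts grown to 70-80% confluence, then differentiated 7 days (DMEM 5.5 mM glucose, 2% FCS, 25 pM insulin). Compound at five concentrations from day 3 (96 h). [1-14C]oleic acid (1 μCi/mL, 100 μM) in DPBS with 10 mM HEPES and 1 mM L-carnitine, 4 h at 37 °C. Filter-trapped CO2 counted by scintillation, normalized to protein. EC50 by non-linear regression. GW 501516 positive control.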

[2] = target: T1, Peroxisome proliferator-activated receptor delta (Homo sapiens) (UniProt Q03181); assay: Agonist activity at human PPARdelta ligand binding domain expressed in COS-1 cells co-transfected with Gal4 at 10 uM by luciferase reporter gene assay; type: cell-based
T1 sequence (whole entry): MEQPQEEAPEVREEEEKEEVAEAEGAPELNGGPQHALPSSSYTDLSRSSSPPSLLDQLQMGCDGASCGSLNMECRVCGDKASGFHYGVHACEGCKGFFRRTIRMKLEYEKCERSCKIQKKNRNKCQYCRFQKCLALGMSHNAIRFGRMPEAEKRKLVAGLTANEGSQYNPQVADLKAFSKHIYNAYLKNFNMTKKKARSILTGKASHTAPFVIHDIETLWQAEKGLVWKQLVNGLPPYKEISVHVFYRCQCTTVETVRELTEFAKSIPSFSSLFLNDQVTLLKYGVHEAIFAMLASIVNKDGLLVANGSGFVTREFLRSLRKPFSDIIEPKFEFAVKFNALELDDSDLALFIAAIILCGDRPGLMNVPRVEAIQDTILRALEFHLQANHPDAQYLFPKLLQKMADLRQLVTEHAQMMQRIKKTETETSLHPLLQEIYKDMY
Method in brief: (§1)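 COS-1 cells in DMEM with 10% inactivated FBS, 37 °C, 5% CO2, plated 1 day before lipofectamine transfection. Per well: 320 ng (UAS)5-tk-LUC reporter, 640 ng empty pGL3 basic, 30 ng pSG5-GAL4-hPPAR (α, δ or γ). Compound 10 μM (DMSO negative control) added 5 h post-transfection. Cells kept 24 h, then lysed for luciferase read-out.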

[3] = target: T2, Peroxisome proliferator-activated receptor alpha (Homo sapiens) (UniProt Q07869); assay: Agonist activity at human PPARalpha ligand binding domain expressed in COS-1 cells co-transfected with Gal4 at 10 uM by luciferase reporter gene assay; type: cell-based
T2 sequence (whole entry): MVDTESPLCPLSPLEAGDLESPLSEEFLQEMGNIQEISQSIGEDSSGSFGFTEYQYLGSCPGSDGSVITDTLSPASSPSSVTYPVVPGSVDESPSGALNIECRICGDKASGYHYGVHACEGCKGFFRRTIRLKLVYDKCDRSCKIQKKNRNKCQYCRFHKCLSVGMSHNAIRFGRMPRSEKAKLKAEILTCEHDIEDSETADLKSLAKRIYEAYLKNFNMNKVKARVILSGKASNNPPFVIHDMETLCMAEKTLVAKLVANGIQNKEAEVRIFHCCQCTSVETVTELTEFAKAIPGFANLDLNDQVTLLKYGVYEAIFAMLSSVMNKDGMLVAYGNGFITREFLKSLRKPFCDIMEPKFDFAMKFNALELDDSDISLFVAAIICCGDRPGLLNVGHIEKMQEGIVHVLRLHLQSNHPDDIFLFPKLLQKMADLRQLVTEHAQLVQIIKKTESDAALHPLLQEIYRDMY
Method in brief: as §1, with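 “read-out. Positive controls: EHA for PPARα, GW 501516 for PPARδ.” for “read-out.”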

[4] = target: T3, Peroxisome proliferator-activated receptor gamma (Homo sapiens) (UniProt P37231); assay: Agonist activity at human PPARgamma ligand binding domain expressed in COS-1 cells co-transfected with Gal4 at 10 uM by luciferase reporter gene assay; type: cell-based
T3 sequence (whole entry): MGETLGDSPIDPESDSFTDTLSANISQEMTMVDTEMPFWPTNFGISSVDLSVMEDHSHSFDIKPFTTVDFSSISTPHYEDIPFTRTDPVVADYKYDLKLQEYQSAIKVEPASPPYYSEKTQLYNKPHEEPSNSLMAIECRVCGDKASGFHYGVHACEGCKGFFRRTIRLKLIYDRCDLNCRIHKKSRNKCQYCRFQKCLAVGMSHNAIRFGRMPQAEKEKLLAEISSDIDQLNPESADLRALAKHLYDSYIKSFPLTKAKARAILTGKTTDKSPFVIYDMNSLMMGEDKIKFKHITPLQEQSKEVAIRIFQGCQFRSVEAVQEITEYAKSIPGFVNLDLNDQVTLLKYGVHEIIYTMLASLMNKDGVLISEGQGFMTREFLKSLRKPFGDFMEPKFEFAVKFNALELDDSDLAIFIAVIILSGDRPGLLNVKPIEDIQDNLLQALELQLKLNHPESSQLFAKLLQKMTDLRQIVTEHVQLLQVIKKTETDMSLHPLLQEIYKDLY
Method in brief: as §1, with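 “read-out. Positive controls: EHA for PPARα, GW 501516 for PPARδ.” for “read-out.”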

| EC50 [1] [nM] | Activity [2] | Activity [3] | Activity [4] | Compound |
| --- | --- | --- | --- | --- |
| 1.4 |  |  |  | Cc1cc(SCc2cn(-c3ccc(OC(F)(F)F)c(F)c3)nn2)ccc1OCC(=O)O |
| 0.85 | Active | Active | inactive | Cc1cc(SCc2cn(-c3ccc(C(F)(F)F)c(F)c3)nn2)ccc1OCC(=O)O |
| 1.8 |  |  |  | Cc1cc(SCc2cn(-c3ccc(C(F)(F)F)cc3)nn2)ccc1OCC(=O)O |
| 10 |  |  |  | Cc1cc(SCc2cn(-c3ccc(OC(F)(F)F)cc3)nn2)ccc1OCC(=O)O |
| 12 | Active | Active | inactive | Cc1cc(SCc2cn(-c3ccc(OC(F)(F)F)c(Cl)c3)nn2)ccc1OCC(=O)O |
| 0.07 |  |  |  | Cc1cc(SCc2sc(-c3ccc(C(F)(F)F)cc3)nc2C)ccc1OCC(=O)O [GW501516] |
